Source: paper PMC9063559 (RSC Advances, 2019)
Blank lines part the entries; values can stand above or below the molecule they belong to.

Legend:
Format in all cases: cell-based
[1] = tested on: Plasmodium falciparum (NF54 strain); assay: in vitro antiplasmodial activity, chloroquine-sensitive NF54 strain; conditions: NF54, read-out: IC50 P. falciparum (NF54 strain)
Summary of the method: (§1)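 Test compounds were run in vitro in parallel against P. falciparum NF54 and K1, T. cruzi Tulahuen C4 amastigotes, T. b. rhodesiense STIB 900 trypomastigotes, L. donovani MHOM-ET-67/L82 amastigotes and rat L6 skeletal myoblasts. Each IC50 is the mean of two independent assays, with individual values within a factor of 2. Selectivity index = L6 IC50 ÷ P. falciparum IC50 for the respective strain.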

[2] = tested on: Trypanosoma brucei rhodesiense (STIB 900 strain, trypomastigotes); assay: in vitro activity against Trypanosoma brucei rhodesiense; conditions: RHODESIENSE|STIB900, read-out: IC50 T. brucei rhodesiense
Summary of the method: as §1

[3] = tested on: Leishmania donovani (MHOM-ET-67/L82, amastigotes); assay: in vitro activity against Leishmania donovani; conditions: read-out: IC50 L. donovani
Summary of the method: as §1

[4] = cytotoxicity against mammalian host cells; conditions: rat, rat skeletal myoblast L6 cells
Summary of the method: as §1

SMILES: C[C@@H]1CC[C@H]2[C@@H](C)C(=O)O[C@@H]3O[C@@]4(C)CC[C@@H]1[C@]32OO4 [Artemisinin]
IC50 [1]: 21 nM

SMILES: Nc1nc(N)nc(Nc2ccc([As]3SCC(CO)S3)cc2)n1 (stereo not shown) [Melarsoprol]
IC50 [2]: 30 nM

IC50 [3]: 1080 nM
SMILES: CCCCCCCCCCCCCCCCOP(=O)([O-])OCC[N+](C)(C)C [Miltefosine]

SMILES: COc1cc([C@@H]2c3cc4c(cc3[C@H](O)[C@H]3COC(=O)[C@H]23)OCO4)cc(OC)c1OC [Podophyllotoxin]
IC50 [4]: 9.6 nM
